From ChEMBL document CHEMBL4043134, “Isolation and lipolytic activity of eurycomanone and its epoxy derivative from Eurycoma longifolia” (Bioorg Med Chem, 2017) come the findings set out here.

For series [1], the system named is 3T3-L1. Briefly: Antiobesity activity in mouse 3T3L1 cells assessed as glycerol release at 1 uM after 24 hrs relative to control. In kind it is functional. An outline of the steps: (§1)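 3T3-L1 preadipocytes were differentiated with IBMX (0.5 mM), DEX (0.25 μM) and insulin (5 μg/mL) from day 0, then insulin alone, then plain 10% FBS/DMEM. On day 8 they were exposed to sample (DMSO stock diluted in phenol-red-free DMEM) for 24 h. Medium was mixed with free glycerol reagent (37 °C, 5 min) and read at A540, relative to control. Mean ± SEM, n=6.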

For series [2], the system named is 3T3-L1. The series can be described thus: Antiobesity activity in mouse 3T3L1 cells assessed as increase in glycerol release up to 100 uM after 24 hrs relative to control. In kind it is functional, cell-based. An outline of the steps:
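Mouse 3T3-L1 preadipocytes were differentiated from day 0 (one day post-confluence) in 10% FBS/DMEM with 0.5 mM IBMX, 0.25 μM DEX and 5 μg/mL insulin, then switched to insulin medium, then plain medium; used on day 8. Samples were dissolved in DMSO and diluted into phenol-red-free DMEM, applied for 24 h. Medium glycerol was measured with free glycerol reagent (37 °C, 5 min, A540) relative to control; 1 μM isoproterenol positive control; mean ± SEM, n=6, Dunnett's test.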

Series [3] has as its system 3T3-L1. The series can be described thus: Antiobesity activity in mouse 3T3L1 cells assessed as reduction in accumulation of lipid droplets up to 100 uM administered on day 4 post differentiation induction measured on day 9 by Oil Red O staining-based microscopic analysis relative to control. In kind it is functional, cell-based.
Series [4] concerns 3T3-L1. Briefly: Antiobesity activity in mouse 3T3L1 cells assessed as increase in glycerol release after 24 hrs. As to conditions: for EC50: 3T3-L1, 24 h. In kind it is functional, cell-based. The method in brief:
as §1

Series [5] concerns 3T3-L1. The series can be described thus: Antiobesity activity in mouse 3T3L1 cells assessed as reduction in accumulation of lipid droplets administered on day 4 post differentiation induction measured on day 9 by Oil Red O staining-based microscopic analysis. It is filed as functional, cell-based.
Series [6] deals with 3T3-L1. The series can be described thus: Cytotoxicity against mouse 3T3L1 cells assessed as reduction in cell viability up to 100 uM after 6 to 48 hrs by CCK-8 assay. It is filed as cell-based. A general note: Tetrazolium dyes change colour on reduction, which living cells bring about.
Series [7] has as its system Mus musculus. The series can be described thus: Activation of PKA in mouse 3T3-L1 cells assessed as lipolytic activity by measuring increase in glycerol release at 25 uM administered 1 hr after PKA inhibitor addition measured after 24 hrs in presence of 20 uM PKA inhibitor H-89. It is filed as cell-based. An outline of the steps: (§2)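 Day-8 differentiated 3T3-L1 adipocytes were preincubated with the specified inhibitor for 1 h, then incubated with sample plus inhibitor for 24 h in phenol-red-free DMEM. Released glycerol in the medium was quantified with free glycerol reagent (37 °C, 5 min, A540) and expressed relative to control.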

In series [8] the test system is Mus musculus. Briefly: Activation of ERK in mouse 3T3-L1 cells assessed as lipolytic activity by measuring increase in glycerol release at 25 uM administered 1 hr after ERK inhibitor addition measured after 24 hrs in presence of 20 uM ERK inhibitor PD 98059. It is filed as cell-based. The method in brief:
as §2

Series [9] deals with Beta-3 adrenergic receptor (Mus musculus) (UniProt P25962). Briefly: Activation of beta3 adrenergic receptor in mouse 3T3-L1 cells assessed as lipolytic activity by measuring increase in glycerol release at 25 uM administered 1 hr after beta3 adrenergic receptor inhibitor addition measured after 24 hrs in presence of 20 uM […] inhibitor propranolol. In kind it is cell-based. The method in brief:
as §2

The species entered for series [10] is Mus musculus. The series can be described thus: Induction of PKA phosphorylation in mouse 3T3-L1 cells at 12.5 uM in presence of 20 uM H-89 by immunoblotting. In kind it is cell-based. (A western blot detects proteins with antibodies after separation by electrophoresis.)

Molecules are shown by their SMILES. Active and inactive are the calls of the source. The rule behind the calls is not given here.

Sequence of Beta-3 adrenergic receptor (Mus musculus) (P25962 whole entry): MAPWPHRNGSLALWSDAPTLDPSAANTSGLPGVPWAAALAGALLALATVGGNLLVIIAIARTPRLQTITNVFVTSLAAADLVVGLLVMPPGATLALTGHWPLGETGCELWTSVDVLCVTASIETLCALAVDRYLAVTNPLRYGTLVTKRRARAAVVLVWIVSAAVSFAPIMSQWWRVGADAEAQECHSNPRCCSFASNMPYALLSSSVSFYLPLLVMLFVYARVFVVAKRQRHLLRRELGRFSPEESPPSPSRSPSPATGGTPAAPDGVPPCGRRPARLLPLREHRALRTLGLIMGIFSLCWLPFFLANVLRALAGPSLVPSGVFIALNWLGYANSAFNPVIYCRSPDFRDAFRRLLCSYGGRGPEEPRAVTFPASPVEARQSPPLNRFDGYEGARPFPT

Regarding `CC(C)NCC(O)c1ccc(O)c(O)c1` (centres undefined) [ISOPROTERENOL], the Activity in series [1] turned out to be 322%.
With `CC1=CC(=O)[C@@H](O)[C@]2(C)C3[C@]4(O)OC[C@@]35[C@@H](C[C@@H]12)OC(=O)[C@H](O)[C@@]5(O)[C@@](O)(CO)[C@H]4O` (some centres undefined), the outcome in [2] and in series [3] was inactive.
Consider `C=C1[C@@H](O)[C@@]2(O)OC[C@]34C2[C@@]2(C)[C@H](O)C(=O)C=C(C)[C@@H]2C[C@H]3OC(=O)[C@H](O)[C@@]14O` (some centres undefined), for which the results for the Activity result in series [4], in series [5] and in series [6] were “Dose-dependent effect”, “Dose-dependent effect” and “Non-Toxic”, respectively. Also, in series [4], the EC50 worked out at 14.6 µM. The outcome in series [7] and in series [10] was Active. Moreover, the result in series [8] and in series [9] was inactive.
As to `CC1=CC(=O)[C@@H](O)[C@]2(C)C3[C@]4(O)OC[C@@]35[C@@H](C[C@@H]12)OC(=O)[C@H](O)[C@@]5(O)[C@@]1(CO1)[C@H]4O` (some centres undefined), the Activity entry in [4] was “Dose-dependent effect”; in [5], “Dose-dependent effect”; in [6], “Non-Toxic”. For the same molecule, in series [4], the EC50 came out at 8.6 µM. Moreover, the outcome in series [7] and in [10] was Active. Moreover, the outcome in series [8] and in series [9] was inactive.

For orientation: EC50 means the midpoint of the concentration-response curve.
